Compound activity as filed in PubChem.
Mdm2 MdmX PPI: disrupts the human Mdm2-MdmX interaction | hit rate 3% among 330,000 | O15151+Q00987 | SaOS-2 split-luciferase Mdm2/MdmX complementation, luminescence | AID 485346 | inhibition, % at 8 µM;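 active means inhibition of at least 50% at 8 µM in the primary screen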
Target sequence (O15151 whole entry, looked up): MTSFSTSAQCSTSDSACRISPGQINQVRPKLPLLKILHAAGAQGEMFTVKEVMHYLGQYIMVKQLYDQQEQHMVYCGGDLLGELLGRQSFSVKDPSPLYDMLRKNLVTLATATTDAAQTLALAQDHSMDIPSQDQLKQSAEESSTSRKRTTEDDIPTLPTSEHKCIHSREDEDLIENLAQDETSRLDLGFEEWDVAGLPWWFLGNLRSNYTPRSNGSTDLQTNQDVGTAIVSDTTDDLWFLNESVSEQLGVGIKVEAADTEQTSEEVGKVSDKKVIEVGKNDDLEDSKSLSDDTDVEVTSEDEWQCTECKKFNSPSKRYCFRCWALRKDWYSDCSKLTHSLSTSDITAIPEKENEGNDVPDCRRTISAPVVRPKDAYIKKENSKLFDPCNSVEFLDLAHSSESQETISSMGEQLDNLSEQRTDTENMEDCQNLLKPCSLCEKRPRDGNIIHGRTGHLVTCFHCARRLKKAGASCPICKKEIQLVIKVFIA
Target sequence (Q00987 whole entry, looked up): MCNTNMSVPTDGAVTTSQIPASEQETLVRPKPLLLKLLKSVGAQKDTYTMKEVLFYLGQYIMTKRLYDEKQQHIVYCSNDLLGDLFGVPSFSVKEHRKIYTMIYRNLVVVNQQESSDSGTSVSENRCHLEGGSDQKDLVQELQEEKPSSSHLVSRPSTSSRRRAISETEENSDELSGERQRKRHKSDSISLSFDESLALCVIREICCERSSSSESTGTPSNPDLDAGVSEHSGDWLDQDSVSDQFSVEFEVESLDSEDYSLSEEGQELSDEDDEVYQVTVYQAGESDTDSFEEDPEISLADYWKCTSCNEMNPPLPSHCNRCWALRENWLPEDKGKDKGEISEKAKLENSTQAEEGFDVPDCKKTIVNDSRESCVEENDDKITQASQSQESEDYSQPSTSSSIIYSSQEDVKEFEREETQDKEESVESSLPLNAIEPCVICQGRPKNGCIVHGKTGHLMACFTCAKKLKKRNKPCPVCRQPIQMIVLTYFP
SKKanGAS inh: blocks kanamycin growth of S. pyogenes SKKanGAS strain. AID 1662. BacTiter-Glo, 6 h. inhibition, % at 7.5 µM. hit rate 1.3% among 300,000;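 active means mean replicate score, as percent of positive control median, at least 50; inconclusive means mean below 50 but one replicate at or above 50; inactive means mean and every replicate below 50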;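 further: strain carries kanamycin resistance gene driven by streptokinase promoter and grows in 40 µg/ml kanamycin; loss of luminescence reflects streptokinase promoter inhibition or plain growth inhibition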
L major viab: Leishmania major promastigote growth inhibition; Leishmania major promastigotes, resazurin fluorescence viability; inhibition, % at 10 µM; hit rate 9% among 200,000; in the data active means inhibition above about 50%;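 further: promastigotes grown with compound for 44 hours at 28 °C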
CSC inhib: cancer stem cell inhibition. AID 2717. cancer stem cell-like cells viability, luminescence. inhibition, % at 7.5 µM. hit rate 1.1% among 300,000; in the data active means inhibition above about 75%; inconclusive means no clear call, values can overlap the other calls; tested in HMLE shEcad cells
T cruzi inh: T. cruzi replication inhibition | T. cruzi beta-gal in NIH3T3, luminescence, 90 h | inhibition, % (no concentration beside the values) | hit rate 1.4% among 300,000;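 active means mean inhibition across valid replicates above about 55%, limit read from the data; inconclusive means mean below that limit but half or more replicates reach it; inactive means mean below it, under half of replicates reach it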;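 further: signal also drops with host cell toxicity which is not excluded here; higher percent means less beta-gal luminescence so fewer parasites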
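assay system = mouse NIH/3T3 fibroblasts infected with β-gal-expressing T. cruzi Tulahuen C4 | input = 5,000 NIH/3T3 host cells per well | buffer or medium = DMEM plus 2% FBS | timing = 3 h host attachment, then at least 90 h co-culture | measured by = GalScreen luminescence, 60 min | evaluation = luminescence reflecting intracellular parasite burden, expressed as percent inhibition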
Beta apoptosis: blocks beta cell apoptosis; protection from apoptosis, % (concentration not given with the values); INS-1E cytokine-induced death, ATP luminescence, 48 h; percent of positive-control rescue, neutral wells zero; hit rate 0.8% among 300,000;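 active means Every replicate reaches about 75%, or at least half do and their mean reaches it too, limit read from the data; inconclusive means At least half of replicates reach the limit but their mean does not; inactive means Under half of replicates reach the limit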;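 further: higher means more ATP so stronger rescue from cytokine killing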
Mdm2 MdmX conf: confirmation of human Mdm2/MdmX interaction inhibitors; hit rate 55% among 10,000; AID 489028; Mdm2-MdmX binding, luminescent assay; shares compounds with Mdm2 MdmX PPI; inhibition, % at 8 µM; in the data active means inhibition above about 40%
Full FLuc ctr: full-length luciferase inhibition in Mdm2/MdmX counter-screen; inhibition, % at 8 µM; shares compounds with Mdm2 MdmX PPI; SaOS-2 full-length luciferase counterscreen, luminescence; hit rate 77% among 6,200; AID 504607;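 active means mean inhibition at 8 µM reaching about 37%, which flags the compound as non-specific, limit read from the data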;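 further: p53-null SaOS-2 cells with luciferase driven by a doxycycline-inducible promoter; compound on cells about two nights before reading with doxycycline added after day one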
Hits are given with their value; . = inactive; ? = inconclusive; / = not tested or not shown. Shown are actives, neighbours in structure and some others; about 9.4% of the full set was active somewhere.

SMILES | Mdm2 MdmX PPI | SKKanGAS inh | L major viab | CSC inhib | T cruzi inh | Beta apoptosis | Mdm2 MdmX conf | Full FLuc ctr
CCC(=O)Nc1cccc(C(=O)/C=C/c2ccc(F)cc2)c1 | 89 | . | 100 | . | . | . | 48 | 45
COc1ccc(Nc2nc(-c3sc(C)nc3C)cs2)c(OC)c1 | 64.6 | . | / | . | . | / | 56.3 | 63.2
COc1ccc(C(=O)NCc2nnc(SCC(=O)N3CCC(C)CC3)o2)cc1 | . | . | . | . | . | . | / | /
Cc1ccc(-c2nn3c(C)nnc3c3ccccc23)cc1S(=O)(=O)NC(C)c1ccccc1 (stereo not given) | 62 | . | 99 | . | . | . | . | /
O=[N+]([O-])c1ccccc1/C=C/C=N/Nc1ccc(S(=O)(=O)Nc2ccc(Cl)cc2)cc1[N+](=O)[O-] | 56 | . | 67 | . | 68 | . | . | /
Cc1ccc(S(=O)(=O)CCC(=O)Nc2nc(-c3ccccn3)cs2)cc1 | 66.7 | / | / | . | / | . | . | /
O=C(Nc1ccccc1N1CCN(C(=O)c2ccc(Cl)cc2)CC1)c1ccc([N+](=O)[O-])o1 | 55 | 79 | / | . | 62 | . | . | /
Cc1ccc(CCN2CC(C(=O)NCCCN3CCC(C)CC3)CC2=O)cc1 (stereo not given) | . | . | / | . | . | . | / | /
O=S(=O)(NCc1ccccc1)c1ccc(S(=O)(=O)NCC2CCCO2)cc1 (stereo not given) | . | . | . | . | . | . | / | /
N/C(Cc1ccccc1)=N\OC(=O)c1cccc2ccccc12 | 98 | . | 97 | . | . | . | 67 | 57
CCOc1ccc(N=C2NC(=O)SC2CC(=O)OC)cc1 (stereo not given) | . | . | / | . | . | . | / | /
CC(C)(C)OC(=O)N1CCN(C(=O)c2[nH]cnc2C(=O)N[C@@H](Cc2ccccc2)C(=O)OCc2ccccc2)CC1 | . | . | / | . | . | . | / | /
COc1ccc(NS(=O)(=O)c2cccs2)cn1 | 79 | . | . | . | . | . | . | /
Cc1cc(C)c(C)c(S(=O)(=O)N2CCN(C(=O)c3ccncc3)CC2)c1C | . | / | / | / | / | . | / | /
COc1cccc(C2NC(=O)CCC2[N+](=O)[O-])c1OC (stereo not given) | . | . | / | . | . | . | / | /
CN=c1scc(-c2ccccc2Br)n1/N=C/c1ccc[nH]1 | 60 | . | . | . | . | . | 69 | 143
Cc1ccccc1NC(=O)CN1C(=O)S/C(=C\c2cccn2-c2cccc(C(=O)O)c2)C1=O | . | . | . | . | . | . | / | /
Cc1ccc(-c2nc(-c3ccccc3)no2)c(Cl)c1 | 52 | . | . | . | . | / | 62 | 163
Cc1cc(OCC(=O)Nc2ccccn2)c2c(C)c(C)c(=O)oc2c1 | 52 | . | / | . | . | . | . | /
Cc1cc(NC(=O)c2cc([N+](=O)[O-])ccc2Cl)no1 | . | . | / | . | . | . | / | /
CC(=O)[C@@]1(O)CCC2C3CC[C@H]4C[C@@H](O)CC[C@]4(C)C3CC[C@@]21C (stereo not given in full) | . | / | / | . | / | . | / | /
O=C(CCS(=O)(=O)c1ccccc1)Nc1nc2cc3c(cc2s1)OCCO3 | 57.2 | 60.6 | / | . | . | . | . | /
Oc1ccc(N=Nc2ccc(Br)cc2)c(O)c1 | 82 | . | / | 92 | 60 | . | 41 | 98
Cc1cccc(Cn2cnc3c(nnn3Cc3ccc(Cl)cc3)c2=O)c1 | . | . | . | . | . | . | / | /
Cc1c(C(=O)NCCSCc2cccc(C(F)(F)F)c2)cnn1-c1ccc(F)cc1 | . | . | / | . | . | . | / | /
SMILES | Mdm2 MdmX PPI | SKKanGAS inh | L major viab | CSC inhib | T cruzi inh | Beta apoptosis | Mdm2 MdmX conf | Full FLuc ctr
CCn1c2ccccc2c2cc(NC(=O)CNCc3ccccc3OC)ccc21 | 57 | . | / | . | . | . | 56 | 81
CCCCn1c(-c2nonc2N)nc2ccccc21 | 61 | . | . | . | . | . | 45 | 50
O=C(CN1CCN(CC(=O)Nc2ccccc2Cl)CC1)NCC1(N2CCOCC2)CCCCC1 | . | / | / | / | / | / | / | /
Cc1cc(-c2nnc(SCC(=O)Nc3ccccc3C(F)(F)F)o2)c(C)n1-c1ccccc1 | 75 | . | . | . | . | . | 77 | 103
Oc1c(C(c2ccccn2)N2CCCCC2)cc(Cl)c2cccnc12 (stereo not given) | 65.3 | 54.2 | 74.4 | . | . | . | 46.4 | 42.7
COc1cc(N=c2c([N+](=O)[O-])nn(-c3ccc4c(c3)OCCO4)n2O)cc(OC)c1 | 59.4 | 73.3 | . | . | . | . | . | /
CCN1CCN(C(=O)CN2C(=O)COc3ccc(C)cc32)CC1 | . | . | / | / | . | . | / | /
CN(CCc1ccccn1)S(=O)(=O)c1ccccc1F | . | . | . | . | . | . | / | /
O=C(NCc1ccc(Cl)cc1)c1ccccc1CCc1ccccc1 | . | . | . | . | . | . | / | /
C/C(=N/NC(=O)CNS(=O)(=O)c1ccccc1)c1ccc(Br)cc1 | . | . | / | . | . | . | / | /
Cc1nc(Nc2nc(-c3ccccc3)cc(=O)[nH]2)nc2ccccc12 | 68 | 82 | . | / | . | . | 45 | 70
COC(=O)c1[nH]c2ccc(Br)cc2c1NC(=O)CN1CCN(C2CCCCC2)CC1 | 99 | . | 101 | . | . | . | 99 | 51
c1ccc(CNc2ncnc3ccccc23)cc1 | . | . | . | . | . | . | / | /
Cc1ccc(S(=O)(=O)c2cc3ccc(O)cc3oc2=O)cc1C | . | . | / | . | . | . | / | /
COC(=O)c1cn(NC(=O)c2cc([N+](=O)[O-])ccc2F)c(=O)c2ccccc12 | 83 | . | . | . | . | . | 76 | 54
Cc1ccc(C)c(CSc2nc3[nH]ncc3c(=O)[nH]2)c1 | 56 | . | . | . | . | . | 68 | 48
CC(=O)N(C)c1ccc(NC(=O)COc2ccc(Br)cc2C)cc1 | . | . | . | . | . | . | / | /
C/C(Cn1cnc([N+](=O)[O-])n1)=N\NC(=O)c1ccc(F)cc1 | . | . | . | . | . | . | / | /
COc1ccc([C@H]2CC(=O)C=C(c3ccc4c(c3)OCCO4)C2)cc1 | . | / | / | . | / | . | / | /
CCn1c(=O)c(CCC(=O)N2CCN(c3ccccn3)CC2)c(C)c2c(C)nn(-c3cccc(C)c3)c21 | 53 | . | / | . | 58 | . | . | /
O=C1C=C(c2ccc(F)c(Cl)c2)C[C@@H](c2ccc(F)cc2)C1 | . | / | / | . | / | . | / | /
NC(=O)c1ccc(NC(=O)C#Cc2ccccc2)cc1 | 85 | . | / | . | . | . | 77 | 51
